Values after ≈ are worked out from the molar mass of the structure shown. Active and inactive are the calls of the source. No cut-off for these calls is given here.
Experiments:
Type in all cases: functional
Staphylococcus aureus [1] = experiment: Antibacterial activity against Staphylococcus aureus NCIB 8588 after 24 hrs by agar well diffusion method
Summary of the method: (§1)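 Agar well diffusion. Clinical isolates were first checked for viability, then grown in nutrient broth for 8 h at 37 °C. About 0.2 ml of broth culture was mixed into 18 ml molten diagnostic sensitivity test agar cooled to 45 °C and poured into plates. Compounds in DMSO went into bored wells, with streptomycin as reference. Plates stood 1 h for diffusion, then were incubated upright at 37 °C for 24 h. Clear inhibition zones were read in mm.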

Escherichia coli [2] = experiment: Antibacterial activity against Escherichia coli NCIB 86 after 24 hrs by agar well diffusion method; summary of the method: as §1
Pseudomonas fluorescens = experiment: Antibacterial activity against Pseudomonas fluorescens NCIB 3756 after 24 hrs by agar well diffusion method; summary of the method: as §1
Klebsiella pneumoniae [3] = experiment: Antibacterial activity against Klebsiella pneumoniae NCIB 418 after 24 hrs by agar well diffusion method; summary of the method: as §1
Bacillus subtilis [4] = experiment: Antibacterial activity against Bacillus subtilis NCIB 3610 after 24 hrs by agar well diffusion method; summary of the method: as §1
Bacillus cereus [5] = experiment: Antibacterial activity against Bacillus cereus NCIB 6349 after 24 hrs by agar well diffusion method; summary of the method: as §1
Shigella dysenteriae [6] = experiment: Antibacterial activity against Shigella dysenteriae after 24 hrs by agar well diffusion method
Pseudomonas aeruginosa = experiment: Antibacterial activity against Pseudomonas aeruginosa NCIB 950 after 24 hrs by agar well diffusion method; summary of the method: as §1
Candida albicans = experiment: Antifungal activity against Candida albicans after 3 days by agar well diffusion method
Bacillus anthracis [7] = experiment: Antibacterial activity against Bacillus anthracis after 72 hrs
[8] = test system: Geobacillus stearothermophilus; experiment: Antibacterial activity against Bacillus stearothermophilus NCIB 8222 after 72 hrs; conditions: NCIB 8222, 72 h
Summary of the method: (§2)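 MIC by the Russell and Furr method, run on selected Gram-positive and Gram-negative strains. Once the agar had set and its surface had dried, nutrient agar plates were streaked with overnight broth cultures. They were incubated at 37 °C for up to 72 h and scored for presence or absence of growth.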

Bacillus subtilis [9] = experiment: Antibacterial activity against Bacillus subtilis NCIB 3610 after 72 hrs; conditions: NCIB 3610, 72 h; summary of the method: as §2
Bacillus cereus [10] = experiment: Antibacterial activity against Bacillus cereus NCIB 6349 after 72 hrs; conditions: NCIB 6349, 72 h; summary of the method: as §2
Staphylococcus aureus [11] = experiment: Antibacterial activity against Staphylococcus aureus NCIB 8588 after 72 hrs; conditions: NCIB 8588, 72 h; summary of the method: as §2
Escherichia coli [12] = experiment: Antibacterial activity against Escherichia coli NCIB 86 after 72 hrs; summary of the method: as §2
Klebsiella pneumoniae [13] = experiment: Antibacterial activity against Klebsiella pneumoniae NCIB 418 after 72 hrs; summary of the method: as §2
Shigella dysenteriae [14] = experiment: Antibacterial activity against Shigella dysenteriae after 72 hrs
Summary of the method: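 MIC by agar dilution: compound-containing nutrient agar was set and surface-dried, then streaked with overnight broth culture of the clinical isolate. Incubated at 37 °C for up to 72 h and scored for presence or absence of growth. Streptomycin was the reference.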

Bacillus anthracis [15] = experiment: Antibacterial activity against Bacillus anthracis after 24 hrs by agar well diffusion method
[16] = test system: Geobacillus stearothermophilus; experiment: Antibacterial activity against Bacillus stearothermophilus NCIB 8222 after 24 hrs by agar well diffusion method; summary of the method: as §1

SMILES | inhibition zone (IZ) (Staphylococcus aureus [1]) [mm] | inhibition zone (IZ) (Escherichia coli [2]) [mm] | inhibition zone (IZ) (Pseudomonas fluorescens) [mm] | inhibition zone (IZ) (Klebsiella pneumoniae [3]) [mm] | inhibition zone (IZ) (Bacillus subtilis [4]) [mm] | inhibition zone (IZ) (Bacillus cereus [5]) [mm] | inhibition zone (IZ) (Shigella dysenteriae [6]) [mm] | inhibition zone (IZ) (Pseudomonas aeruginosa) [mm] | inhibition zone (IZ) (Candida albicans) | MIC (Bacillus anthracis [7]) [µg/mL] | MIC [8] [µg/mL] | MIC (Bacillus subtilis [9]) [µg/mL] | MIC (Bacillus cereus [10]) [µg/mL] | MIC (Staphylococcus aureus [11]) [µg/mL] | MIC (Shigella dysenteriae [14]) | inhibition zone (IZ) (Bacillus anthracis [15]) [mm] | inhibition zone (IZ) [16] [mm] | MIC (Escherichia coli [12]; NCIB 86, 72 h) [µg/mL] | MIC (Klebsiella pneumoniae [13]; NCIB 418, 72 h) [µg/mL] | further results
CN[C@@H]1[C@H](O[C@H]2[C@H](O[C@H]3[C@H](O)[C@@H](O)[C@H](N=C(N)N)[C@@H](O)[C@@H]3N=C(N)N)O[C@@H](C)[C@]2(O)C=O)O[C@@H](CO)[C@H](O)[C@H]1O [STREPTOMYCIN] | 21 | 0 | 30 | 0 | 20 | 28 | 22 | 0 | inactive | 31.3 (≈ 53.8 µM) | 7.8 (≈ 13.4 µM) | 15.6 (≈ 26.8 µM) | 7.8 (≈ 13.4 µM) | 7.8 (≈ 13.4 µM) | 15.6 µg/mL (≈ 26.8 µM) | 18 | 23 | – | – | MIC (Escherichia coli [12]): inactive; MIC (Klebsiella pneumoniae [13]): inactive
C/C(=N\Nc1nc2ccccc2[nH]c1=O)c1cc2ccccc2oc1=O | 15 | 30 | 0 | 20 | 32 | 20 | 0 | 0 | 29 mm | 62.5 (≈ 180 µM) | 31.3 (≈ 90.4 µM) | 7.8 (≈ 22.5 µM) | 31.3 (≈ 90.4 µM) | 31.3 (≈ 90.4 µM) | inactive | 18 | 28 | 31.3 (≈ 90.4 µM) | 31.3 (≈ 90.4 µM) | –
C/C(=N\Nc1nc2ccccc2[nH]c1=O)c1cc2cc(Br)ccc2oc1=O | 14 | 18 | 0 | 18 | 30 | 15 | 0 | 0 | 21 mm | 62.5 (≈ 147 µM) | 7.8 (≈ 18.3 µM) | 7.8 (≈ 18.3 µM) | 62.5 (≈ 147 µM) | 62.5 (≈ 147 µM) | inactive | 16 | 29 | 62.5 (≈ 147 µM) | 62.5 (≈ 147 µM) | –
C/C(=N\Nc1nc2ccccc2[nH]c1=O)c1cc2cc(Cl)ccc2oc1=O | 32 | 30 | 10 | 32 | 33 | 30 | 19 | 14 | 14 mm | 7.8 (≈ 20.5 µM) | 7.8 (≈ 20.5 µM) | 7.8 (≈ 20.5 µM) | 7.8 (≈ 20.5 µM) | 15.6 (≈ 41 µM) | 15.6 µg/mL (≈ 41 µM) | 25 | 30 | 7.8 (≈ 20.5 µM) | 7.8 (≈ 20.5 µM) | –
